The list is not random: actives were taken first. Their share in the collection is about 1.8%.
eLon inh: inhibitors of E. coli Lon protease; 0.42% of 360,000 active; purified E. coli Lon protease, fluorescence polarization; inhibition, % at 7.94 µM; in the data active = inhibition above about 13%, passing the limit was not always enough
Target sequence (P0A9M0 whole entry, looked up): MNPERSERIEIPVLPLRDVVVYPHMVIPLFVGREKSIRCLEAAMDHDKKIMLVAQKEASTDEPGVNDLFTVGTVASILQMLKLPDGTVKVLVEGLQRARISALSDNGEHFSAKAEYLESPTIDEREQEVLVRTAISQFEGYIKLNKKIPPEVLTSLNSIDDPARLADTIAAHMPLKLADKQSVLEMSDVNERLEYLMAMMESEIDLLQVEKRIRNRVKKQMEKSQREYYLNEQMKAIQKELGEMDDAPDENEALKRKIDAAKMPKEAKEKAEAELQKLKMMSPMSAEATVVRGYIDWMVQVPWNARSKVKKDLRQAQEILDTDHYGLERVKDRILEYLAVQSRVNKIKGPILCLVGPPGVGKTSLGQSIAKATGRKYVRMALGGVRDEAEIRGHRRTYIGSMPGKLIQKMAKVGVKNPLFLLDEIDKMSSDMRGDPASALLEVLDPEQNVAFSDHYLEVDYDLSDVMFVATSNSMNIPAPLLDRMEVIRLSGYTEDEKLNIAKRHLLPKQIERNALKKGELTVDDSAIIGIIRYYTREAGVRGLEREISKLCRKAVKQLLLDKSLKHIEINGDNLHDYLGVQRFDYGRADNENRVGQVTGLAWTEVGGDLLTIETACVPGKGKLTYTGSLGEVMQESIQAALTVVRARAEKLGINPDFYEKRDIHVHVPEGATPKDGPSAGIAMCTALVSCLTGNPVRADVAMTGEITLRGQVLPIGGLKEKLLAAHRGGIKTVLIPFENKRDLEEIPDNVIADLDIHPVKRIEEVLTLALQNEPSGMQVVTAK
hiPSC survival: increases survival of single human iPS cells; hiPSC single-cell survival, ATPlite luminescence; 100% = ROCK inhibitor wells, 0% = DMSO; AID 602274; 0.044% of 360,000 active; survival enhancement, % at 20 µM; in the data active = survival enhancement above about 18%;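 note: cells exposed to compounds for 16 hours before the ATP read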
MT1-MMP act inh: blocks activation of human MT1-MMP. HT1080 RFP-PRO-GFP cells, GFP/RFP ratio fluorescence, overnight; percent of plate control window, DMSO zero. GFP/RFP ratio change, % at 20 µM. 0.061% of 360,000 active;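 active = GFP/RFP ratio change of at least 30% with cell ATP level not reduced by more than half and red fluorescence within 50% of control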
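Compound: 20 µM single dose, 1% DMSO / System: HT1080 RFP-PRO-GFP cells / Controls: DMSO and RFP-L50D-GFP cell wells / Read-out basis: GFP/RFP fluorescence ratio / Schedule: overnight compound exposure at 37 °C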
SKN-1 inh: C. elegans SKN-1 inhibition; inhibition, % at 21.8 µM; 0.49% of 360,000 active; AID 624304; C. elegans VP596 Pgst-4::GFP/RFP ratio, acrylamide-induced, 24 h;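 active = interference check ratio from 0.5 to 1.5 plus GFP to RFP signal ratio inhibition reaching or exceeding a fixed threshold, cut at about 30% in these data, passing the limit was not always enough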
Tb MetRS inh: Trypanosoma brucei MetRS inhibition | AID 624268 | purified T. brucei MetRS, ATP depletion, Kinase-Glo luminescence | inhibition, % at 11.9 µM | 0.4% of 360,000 active;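 active = inhibition above a per-plate cutoff of the control wells' mean inhibition plus 3 SD, cut at about 5.5% in these data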
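Material: parasite MetRS enzyme / Replication: singlicate, one well per compound / Signal: luminescence of leftover ATP / Schedule: 2 h aminoacylation at 25 °C after 15 min preincubation / Medium: HEPES-MgCl2-KCl buffer plus DTT, spermine, BSA, pyrophosphatase / Doses: 11.9 µM single point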
PREPL inh: inhibitors of human prolyl oligopeptidase-like enzyme PREPL. Q4J6C6. recombinant PREPL, fluorescence polarization activity-based probe. inhibition, % at 5.96 µM. 0.68% of 320,000 active. AID 2751; in the data active = inhibition above about 43%
Hits are given with their value; - = inactive; . = no result given.

SMILES | eLon inh | hiPSC survival | MT1-MMP act inh | SKN-1 inh | Tb MetRS inh | PREPL inh
Cc1nc2ccccc2nc1OCc1ccccc1 | - | - | - | 46.6 | - | -
c1ccc(-c2cc3nccc(-c4ccccn4)n3n2)cc1 | - | - | - | 39.3 | - | -
Brc1ccc(-c2nnc(-c3ccco3)o2)cc1 | - | - | - | 80.5 | - | -
Cc1ccc(CSc2nc3ccccc3cc2C=O)cc1 | - | - | - | 42 | - | -
C[C@]1(O)CC(=O)C=C[C@H]1Nc1ccccc1 | - | - | - | - | - | .
N#Cc1c(-c2ccccc2)nc(SCc2cccc(Cl)c2)[nH]c1=O | - | - | - | - | - | -
c1ccc(CCc2nc(-c3ccccc3)no2)cc1 | - | - | - | - | - | -
COc1ccc(S(=O)(=O)NC(=O)C2(C)CCN2C(=O)CC2CC2)cc1 (centres undefined) | - | - | - | - | - | .
COc1ccc(NC(=O)c2ccc(OC(F)F)cc2)cc1Cl | - | - | - | - | - | -
COc1ccc(OC)c(C2c3[nH]c4ccccc4c3C[C@H]3C(=O)N(CCCOC(C)C)CC(=O)N23)c1 (some centres undefined) | - | - | - | - | - | -
Cc1noc(NS(=O)(=O)c2ccc(NC(=O)COc3ccccc3)cc2)c1C | - | - | - | - | - | -
Fc1ccc(-n2nnc(-c3cccnc3Cl)n2)cc1 | - | - | - | 67.8 | - | -
O=C1[C@@H]2Cc3c([nH]c4ccccc34)C(c3ccccc3)N2C(=O)CN1C1CCN(Cc2ccccc2)CC1 (some centres undefined) | - | - | - | - | - | -
COc1ccc(/C=C2\C(=O)N(c3c(Cl)cc(Cl)cc3Cl)N=C2NC(=O)c2cccc([N+](=O)[O-])c2)cc1 | - | - | - | - | - | -
Cc1cccc(NC(=O)Cn2ccn(-c3ccc4c(c3)OCCO4)c(=O)c2=O)c1 | - | - | - | - | - | -
CCOc1nc(-c2ccncc2)nc2ccccc12 | - | - | - | 39 | - | -
COc1ccc(C(O)CNc2ccc(C)cc2)cc1 (centres undefined) | - | - | - | 36 | - | -
CCO[C@H]1OC(C(=O)N2CCCCCCC2)=C[C@@H](C)[C@@H]1CCCO | - | - | - | - | - | -
Cc1noc(C)c1S(=O)(=O)N1CCCC(C(=O)NCCc2ccc(Cl)cc2)C1 (centres undefined) | - | - | - | 46.6 | - | -
C=CCSc1nnc2nc3c(nn12)c1cc(C)ccc1n3CC=C | - | - | - | 38 | - | -
COc1ccc2oc(C(=O)OCC(=O)NCc3ccco3)c(C)c2c1 | - | - | - | - | - | -
Cn1nccc1-c1ccc(C(=O)Nc2cccc(NS(C)(=O)=O)c2)c2occc12 | - | - | - | 37 | - | .
O=[N+]([O-])c1ccc(COc2cccc3cccnc23)cc1 | - | - | - | 36 | - | -
Cn1cnnc1SCC(=O)Nc1ccccc1 | - | - | - | - | - | -
N#C/C(=C\c1cccnc1)c1ccc(Br)cc1 | - | - | - | 44 | - | -
SMILES | eLon inh | hiPSC survival | MT1-MMP act inh | SKN-1 inh | Tb MetRS inh | PREPL inh
Cc1cccnc1CN1CCN(Cc2nc(Cc3cccc(F)c3)no2)CC1 | - | - | - | - | - | -
CC(C)c1ccc(NC(=O)NCc2cccnc2)cc1 | - | - | - | 39 | - | -
O=C1NC[C@H](CCCCN2CCN(CC3CCCCC3)C(=O)C2=O)N(CCC2CCCCC2)C1=O | - | - | - | - | - | .
Cc1cccc(C(=O)N(Cc2cccs2)C2CCS(=O)(=O)C2)c1 (centres undefined) | - | - | - | 36.1 | - | -
Cc1ccc(C)c(C(=O)CCC(=O)NNC(=O)c2cccs2)c1 | - | - | - | - | - | -
CCOC(=O)C1=C(C)NC(=O)NC1c1ccc(OC(=O)c2ccco2)c(OC)c1 (centres undefined) | - | - | - | - | - | 67
O=C(Cn1cnc([N+](=O)[O-])c1)Nc1cc(Oc2ccc(Cl)cc2Cl)cc([N+](=O)[O-])c1 | - | - | - | - | 78.4 | -
O=C(Nc1cccc([N+](=O)[O-])c1)Nc1cccc([N+](=O)[O-])c1 | - | - | - | - | - | -
O=C(Nc1ccc(C2=NCCN2)cc1)c1ccc(C(=O)Nc2ccc(C3=NCCN3)cc2)c([N+](=O)[O-])c1 | - | - | - | - | - | 45
Clc1ncc(CSc2ccccc2)s1 | - | - | - | 39.1 | - | -
C/C(CCc1oc2c(Br)cc(Br)cc2c1-c1ccc(C)o1)=N\O | - | - | - | - | 14.8 | -
COc1ccc(C2(c3ccc(OC)cc3)NC(=O)N(CC(=O)NC3CCS(=O)(=O)C3)C2=O)cc1 (centres undefined) | - | - | - | 40.3 | - | -
CCn1c2ccccc2c2cc(/C=N/NC(=O)c3ccccc3C)ccc21 | - | - | - | - | - | -
CCCn1c(N2CCN(CC(=O)c3c(C)n(C)c4ccccc34)CC2)nc2c1c(=O)[nH]c(=O)n2C | - | - | - | - | - | -

Bioassay records from PubChem BioAssay.
